Source: PubChem (several laboratories)
This is a sample that favours compounds with a hit; in the whole collection about 4.3% have one here.
FLuc stim CS = affects firefly luciferase, flagging false hits in luciferase stimulation screens | P08659 | ATPlite luciferase biochemical, luminescence, 10 min; 0 = ATP-free wells, 1 = DMSO control | activation factor at 10 µM | 200,000 tested, under 10 active;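 active = luciferase activation factor, scaled between plate controls, of at least 2 with compound at 10 µM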
Target sequence (P08659 whole entry, looked up): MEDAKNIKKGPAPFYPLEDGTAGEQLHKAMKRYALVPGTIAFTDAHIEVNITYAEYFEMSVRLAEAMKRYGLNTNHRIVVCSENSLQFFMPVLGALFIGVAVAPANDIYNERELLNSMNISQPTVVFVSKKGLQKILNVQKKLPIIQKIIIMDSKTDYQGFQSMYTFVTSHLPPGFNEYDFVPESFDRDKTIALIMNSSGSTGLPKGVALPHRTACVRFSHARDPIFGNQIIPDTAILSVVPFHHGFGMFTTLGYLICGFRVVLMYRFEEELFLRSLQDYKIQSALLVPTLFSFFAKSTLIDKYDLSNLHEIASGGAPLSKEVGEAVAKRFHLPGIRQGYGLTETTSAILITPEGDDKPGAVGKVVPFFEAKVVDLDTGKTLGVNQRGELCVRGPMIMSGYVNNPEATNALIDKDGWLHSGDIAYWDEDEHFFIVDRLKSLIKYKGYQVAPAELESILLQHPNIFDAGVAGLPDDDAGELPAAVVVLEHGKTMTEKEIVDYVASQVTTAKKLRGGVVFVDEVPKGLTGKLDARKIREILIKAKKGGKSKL
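System: Luciferase/luciferin detection reagent, cell-free biochemical luciferase assay | Medium: PBS buffer for ATP | Dosing: Test compounds dosed from 2 mM stocks in 100% DMSO | Timing: 10 min at ambient temperature | Signal: Luminescence measurement of luciferase light output | Evaluation: Luciferase activation, seen as luminescence increase over controls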
APP 5'UTR act = APP 5'UTR luciferase reporter activation; AID 1276; 190,000 tested, 1% active; activation, % at 2 µM; SH-SY5Y APP 5'UTR luciferase reporter, luminescence; zero percent = DMSO vehicle wells;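 active = activation above a set limit, based on mean plus 3 SD of controls, cut at about 140% in these data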
STAT1 activator = increases IFN-gamma driven STAT1 reporter signal; NIH 3T3 STAT1-luciferase reporter, luminescence; 100% = IFN-gamma alone, no compound; 200,000 tested, 2.6% active; activation (% of control), % at 5.5 µM;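 active = activation above the screen-wide mean activation plus 3 SD, cut at about 130% in these data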
NF-kB neuron act = NF-kB expression increase, human neuronal cells; 190,000 tested, 1.6% active; AID 1239; NF-kB reporter expression; hits give high values; fold change at 12.5 µM; in the data active = fold change above about 3.3
FLuc inhib CS = Photinus pyralis luciferase inhibition counter-screen | inhibition, % at 10 µM | ATPLite firefly luciferase biochemical luminescence, 10 min | AID 1006 | 200,000 tested, 1.5% active;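 active = inhibition above about 50% when tested at 10 µM, limit read from the data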
sdo1 growth = sdo1-depleted yeast growth rescue | S. cerevisiae sdo1-depleted JHY4D growth rescue, OD600 30 h; hits give high values; pdr5 snq2 efflux-pump mutant strain | z-score at 10 µM | 140,000 tested, 0.21% active;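 active = z-score above 3 at both the 24 hr and the 30 hr optical density reads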
Numbers stand for hits; . = inactive; / = not tested or not shown.

SMILES	FLuc stim CS	APP 5'UTR act	STAT1 activator	NF-kB neuron act	FLuc inhib CS	sdo1 growth
Cc1ccc(N2C(=O)c3ccc(N)cc3C2=O)cc1C	.	.	141	3.7	.	.
CC(=O)Oc1ccc(C(=O)NCCc2ccccc2)cc1	.	.	.	.	51	/
O=C(C[n+]1cccc(O)c1)Nc1ccc(Br)cc1	.	.	.	.	.	/
CC1N(C)c2cc(NC(=O)c3ccco3)ccc2C1(C)C (stereo unspecified)	.	.	142.6	.	.	.
COc1ccc(C(=O)c2c[nH]c3ccccc23)cc1	.	.	134	3.5	64	.
Nc1ccccc1C(=O)N/N=C1\C2CN3CCN(C2)CC1(c1ccccc1)C3	.	.	130	.	.	.
CC(/C=N/NC(=O)c1ccncc1)=C\c1ccccc1	.	.	.	.	60.7	.
CCC(C)(C)NC(=O)Cc1ccccc1OC	.	.	.	.	.	.
COc1cccc(C(=O)OCc2ccccc2C#N)c1O	.	.	.	.	.	.
CCCCc1nnc(NC(=O)C(C)Sc2nc(N)cc(=O)[nH]2)s1 (stereo unspecified)	.	.	.	.	.	.
CCC(C)N(C(=O)CSc1nc(-c2ccccc2)cs1)C1CCS(=O)(=O)C1 (stereo unspecified)	.	.	.	.	.	.
Nc1nn2cc(-c3ccccc3)nc2c2ccccc12	.	198	143	.	85	/
COc1ccc(-c2nn(CCC(=O)O)cc2/C=C/C(=O)O)cc1[N+](=O)[O-]	.	.	.	.	.	.
COC(/C=C/Nc1ccc(C)c(C)c1)=C(C#N)C#N	.	.	.	.	.	.
COc1cccc(NC(=O)COC(=O)c2nc3nccc(C)n3n2)c1	.	.	.	.	.	.
S=c1[nH]ncn1/N=C/c1ccc(Br)cc1	.	.	.	.	.	.
Nc1ccc2oc(-c3ccccc3Cl)cc(=O)c2c1O	.	.	.	6.53	.	.
Cc1c(C(=O)OC(C)C)sc(N)c1C(=O)OC(C)C	.	.	.	.	.	.
CCCC(=O)Nc1ccccc1Sc1ncnc2scc(-c3ccccc3)c12	.	.	.	.	.	.
Cc1cccc(-c2nnc(-c3ccccc3)o2)c1	.	.	131.8	.	.	.
CCOc1ccc(OCc2cccc(C(=O)N3CCCCCC3)c2)cc1	.	.	.	.	67	/
C#CCSc1ncc(-c2ccccc2)cn1	.	.	.	.	.	/
O=C(NCCC1=CCCCC1)NC12CC3CC(CC(C3)C1)C2	.	173	144	.	.	.
CCc1ccc(OCCOCC(O)CNC(C)CC)cc1 (stereo unspecified)	.	.	.	.	.	.
COc1ccc(CC(=O)Nc2cc(C)on2)cc1	.	.	.	.	.	.
SMILES	FLuc stim CS	APP 5'UTR act	STAT1 activator	NF-kB neuron act	FLuc inhib CS	sdo1 growth
O=c1[nH][nH]cc1C=Nc1ccccc1O	.	.	.	6.2	.	.
Cc1cccc(N=C2NN=C(c3ccc4c(c3)OCCO4)CS2)c1	.	140	.	.	81	.
c1ccc(-n2ncc3c2ncn2cnnc32)cc1	.	.	.	.	.	.
Cc1cc(=O)[nH]c(SCc2cccc3cccnc23)n1	.	.	.	.	.	/
O=C(O)CCC(=O)Nc1ccc(-c2nnc(-c3ccco3)o2)cc1	.	/	.	.	.	.
O=C(Nc1sc2c(c1C(=O)O)CCCCC2)c1ccco1	.	.	.	.	73.5	.
O=C(O)C1CCCCC1C(=O)Nc1ccccc1Nc1ccccc1 (stereo unspecified)	.	.	.	.	.	.
O=C(Nc1ccc2nn(-c3ccccc3)nc2c1)c1cccs1	.	.	136.3	.	.	.
Cc1ccc(/C=c2\sc3n(c2=O)CN(c2ccc(Br)cc2)CN=3)o1	.	.	.	.	.	.
C/C(=C\C(=O)Nc1nccs1)c1ccccc1	.	.	144.2	.	.	.
c1csc(-c2nnc(-c3ccc(N4CCOCC4)cc3)o2)c1	.	.	.	3.4	71	.
CC1N/C(=C\C(=O)c2ccccc2)N(O)C1(C)C (stereo unspecified)	.	.	134	.	63	.
COc1ccc(CC(=O)OCC(=O)Nc2ccc3c(c2)OCO3)cc1	.	.	.	.	.	/
COC(=O)c1ccc2nc(Nc3nc4c(F)cc(F)cc4s3)sc2c1	.	.	.	.	.	.
CC(=O)Nc1ccc(/C=N/N2C(C)CCCC2C)cc1 (stereo unspecified)	.	.	.	.	.	/
O=S(=O)(NC(=NC1CCCC1)C(F)(F)F)c1ccccc1	.	.	.	.	.	.
COc1ccc2cc(CCNC(=O)CC(C)(C)C)c(=O)[nH]c2c1	.	.	.	.	.	.
Cc1ccc2nc(-c3ccccc3)cn2c1	.	.	.	.	96	.
CS(=O)(=O)NN1C(=O)c2ccccc2NC1c1c[nH]c2ccccc12 (stereo unspecified)	.	.	.	.	.	.
Cc1ccc(C)c(Nc2ncnc(N)c2[N+](=O)[O-])c1	.	.	.	.	.	.
CCCCN1C(=O)/C(=C/C=C2\SCCN2C)SC1=S	.	.	130	.	.	/
O=S1(=O)CCN(Cc2ccc(Cl)c(C(F)(F)F)c2)CC1	.	.	.	.	.	/
CC1N(C)c2cc(NC(=O)c3ccco3)c(P(=O)(Nc3ccc([N+](=O)[O-])cc3)N3CCOCC3)cc2C1(C)C (stereo unspecified)	.	.	.	.	.	/
CC(=O)c1ccc(N=Nc2ccc(N(C)C)cc2)cc1	.	.	.	3.85	52.9	/
Cc1cccc(-c2cc3nc(C)cc(C)n3n2)c1	.	142.5	150.0	5.93	.	/
SMILES	FLuc stim CS	APP 5'UTR act	STAT1 activator	NF-kB neuron act	FLuc inhib CS	sdo1 growth
Cc1cc(NC(=O)CSc2nc3c(cc2C#N)CCCC3)no1	.	207	138	.	.	.
Cc1[nH]n(-c2ccccc2)c(=O)c1C=NC1CCCCC1	.	.	.	6.1	.	/
CC(C)(C)OC(=O)N/N=C/c1c[nH]c2ccccc12	.	.	.	.	54	.
O=C(COC(=O)C1CC1)NC(=O)NCc1ccccc1	.	.	.	.	.	/
O=C(Nn1c(-c2ccc(F)cc2)nc2ccccc2c1=O)C1CCCCC1	.	.	.	.	.	.
Clc1ccccc1-c1nnc(-c2ccccc2Cl)o1	.	.	.	3.4	.	.
Cc1ccc(C2CC(=O)NC(SCC(=O)Nc3nccs3)=C2C#N)cc1 (stereo unspecified)	.	.	.	.	.	.
c1ccc(-c2nnc(SCCC3OCCCO3)o2)cc1	.	.	.	3.4	.	.
